Among the data in ChEMBL document CHEMBL1144120, “In vitro evaluation of antifungal properties of phenylpropanoids and related compounds acting against dermatophytes” (1999) are Activity and MIC values, retold here.

SMILES strings stand for the structures. Values after ≈ are worked out from the molar mass of the structure shown. Active and inactive are the calls of the source. No cut-off for these calls is given here.

The subject of one experiment is Aspergillus flavus. Nature of the experiment: Antifungal activity against Aspergillus flavus ATCC 9170 by agar dilution method. The experiment is classed as functional, organism-based. Put shortly:
(§1)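 Sabouraud chloramphenicol agar dilution in 96-well plates. Strains were grown on Sabouraud chloramphenicol agar slants for 48 h at 30 °C and suspended in sterile distilled water, adjusted to 10^6 viable cells/mL. DMSO stocks were serially two-fold diluted into the agar to give 0.10–50 µg/mL, with DMSO ≤2% final. 5 µL inoculum per well; incubated 24, 48 or 72 h at 30 °C per control growth; MIC recorded.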

In experiment [1] the test system is Trichophyton rubrum. Kind of experiment: Antifungal activity against Trichophyton rubrum C 113 by agar dilution method. In kind it is functional. Put shortly:
(§2)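 Dermatophytes were tested by agar dilution on Sabouraud chloramphenicol agar in 96-well plates. DMSO stock solutions were serially two-fold diluted into the medium to give final concentrations of 0.10–50 µg/mL, with DMSO not exceeding 2%. Each well received 5 µL of spore suspension.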

Experiment [2] has as its system Trichophyton mentagrophytes. Kind of experiment: Antifungal activity against Trichophyton mentagrophytes ATCC by agar dilution method. The experiment is classed as functional. Put shortly: as §2
The next experiment has as its system Candida albicans. Nature of the experiment: Antifungal activity against Candida albicans ATCC 10231 by agar dilution method. In kind it is functional, organism-based. Put shortly: as §1
Experiment [3] has as its system Nannizzia gypsea. Nature of the experiment: Antifungal activity against Microsporum gypseum C 115 by agar dilution method. In kind it is functional. The gist of the method: as §2
The next experiment has as its system Saccharomyces cerevisiae. Kind of experiment: Antifungal activity against Saccharomyces cerevisiae ATCC 9763 by agar dilution method. The experiment is classed as functional, organism-based. The gist of the method:
as §1

The test system of experiment [4] is Microsporum canis. Nature of the experiment: Antifungal activity against Microsporum canis C 112 up to 50 ug/mL by agar dilution method. The experiment is classed as functional, organism-based. The gist of the method: as §2
The subject of experiment [5] is Epidermophyton floccosum. Kind of experiment: Antifungal activity against Epidermophyton floccosum C 114 up to 50 ug/mL by agar dilution method. In kind it is functional, organism-based. The gist of the method:
as §2

In the next experiment the test system is Aspergillus niger. Kind of experiment: Antifungal activity against Aspergillus niger ATCC 9029 by agar dilution method. The experiment is classed as functional, organism-based. Put shortly:
as §1

The subject of experiment [6] is Trichophyton rubrum. Kind of experiment: Antifungal activity against Trichophyton rubrum C 113 up to 50 ug/mL by agar dilution method. In kind it is functional, organism-based. Put shortly: as §2
Experiment [7] relates to Microsporum canis. Kind of experiment: Antifungal activity against Microsporum canis C 112 by agar dilution method. In kind it is functional. The gist of the method: as §2
Another experiment relates to Aspergillus fumigatus. Nature of the experiment: Antifungal activity against Aspergillus fumigatus ATCC 26934 by agar dilution method. In kind it is functional, organism-based. Put shortly: as §1
Experiment [8] relates to Nannizzia gypsea. Nature of the experiment: Antifungal activity against Microsporum gypseum C 115 up to 50 ug/mL by agar dilution method. In kind it is functional, organism-based. Put shortly: as §2
For experiment [9], the system named is Epidermophyton floccosum. Kind of experiment: Antifungal activity against Epidermophyton floccosum C 114 by agar dilution method. The experiment is classed as functional. Put shortly:
as §2

In a further experiment the test system is Cryptococcus neoformans. Kind of experiment: Antifungal activity against Cryptococcus neoformans ATCC 32264 by agar dilution method. The experiment is classed as functional, organism-based. Put shortly:
as §1

Experiment [10] concerns Trichophyton mentagrophytes. Kind of experiment: Antifungal activity against Trichophyton mentagrophytes ATCC 9972 up to 50 ug/mL by agar dilution method. The experiment is classed as functional, organism-based. The gist of the method: as §2

As to `CCC(O)c1cc(OC)c(OC)c(OC)c1` (stereo not given), the result with Aspergillus flavus, in the experiment on Candida albicans, with Saccharomyces cerevisiae, with Microsporum canis [4], with Epidermophyton floccosum [5] and with Aspergillus niger was inactive. Also, the outcome (in the experiment on Trichophyton rubrum [6]; in the experiment with Aspergillus fumigatus; in the experiment with Nannizzia gypsea [8]; in the experiment on Cryptococcus neoformans; in experiment [10]) was inactive. Also, the MIC is > 50 µg/mL in the experiment on Trichophyton rubrum [1]; > 50 µg/mL in [2]; > 50 µg/mL against Nannizzia gypsea [3]; 50 µg/mL (≈ 221 µM) with Microsporum canis [7]; 50 µg/mL (≈ 221 µM) in the experiment with Epidermophyton floccosum [9].
Consider `COc1ccc([C@H](O)[C@H](C)Br)cc1OC`, for which the outcome with Aspergillus flavus, in the experiment on Candida albicans, in the experiment on Saccharomyces cerevisiae, in the experiment with Microsporum canis [4], in the experiment on Epidermophyton floccosum [5] and in the experiment on Aspergillus niger was inactive. For the same compound, the outcome (with Trichophyton rubrum [6]; in the experiment on Aspergillus fumigatus; with Nannizzia gypsea [8]; in the experiment with Cryptococcus neoformans; in experiment [10]) was inactive. Further, the MIC with Trichophyton rubrum [1] was > 50 µg/mL; in experiment [2], > 50 µg/mL; with Nannizzia gypsea [3] it was > 50 µg/mL; in the experiment with Microsporum canis [7] it was > 50 µg/mL; against Epidermophyton floccosum [9], 50 µg/mL (≈ 182 µM).
Turning to `C/C=C\c1ccc(O)c(OC)c1` [ISOEUGENOL], the result in the experiment with Aspergillus flavus, in the experiment on Candida albicans, in the experiment on Saccharomyces cerevisiae, in the experiment on Microsporum canis [4], in the experiment on Epidermophyton floccosum [5] and in the experiment with Aspergillus niger was inactive. The outcome (with Trichophyton rubrum [6]; in the experiment with Aspergillus fumigatus; with Nannizzia gypsea [8]; in the experiment with Cryptococcus neoformans; in experiment [10]) was inactive. For the same compound, the MIC (against Trichophyton rubrum [1]; in [2]; in the experiment on Nannizzia gypsea [3]; against Microsporum canis [7]; with Epidermophyton floccosum [9]) was > 50 µg/mL throughout.
As for `CCC(=O)c1ccc2ccccc2c1`, the result with Aspergillus flavus, with Candida albicans, in the experiment with Saccharomyces cerevisiae, with Microsporum canis [4], in the experiment on Epidermophyton floccosum [5] and with Aspergillus niger was inactive. Further, the outcome (with Trichophyton rubrum [6]; in the experiment with Aspergillus fumigatus; with Nannizzia gypsea [8]; in the experiment with Cryptococcus neoformans; in experiment [10]) was inactive. Besides, the MIC amounted to 40 µg/mL (≈ 217 µM) in the experiment with Trichophyton rubrum [1]; 25 µg/mL (≈ 136 µM) in [2]; 40 µg/mL (≈ 217 µM) against Nannizzia gypsea [3]; 50 µg/mL (≈ 271 µM) in the experiment on Microsporum canis [7]; 40 µg/mL (≈ 217 µM) in the experiment with Epidermophyton floccosum [9].
As for `COc1ccc(C(O)C(C)C)cc1OC` (stereo not given), the result in the experiment with Aspergillus flavus, in the experiment on Candida albicans, in the experiment on Saccharomyces cerevisiae, in the experiment with Microsporum canis [4], in the experiment with Epidermophyton floccosum [5] and in the experiment with Aspergillus niger was inactive. Moreover, the outcome (in the experiment with Trichophyton rubrum [6]; with Aspergillus fumigatus; with Nannizzia gypsea [8]; with Cryptococcus neoformans; in [10]) was inactive. Moreover, the MIC (against Trichophyton rubrum [1]; in experiment [2]; in the experiment on Nannizzia gypsea [3]; in the experiment with Microsporum canis [7]; against Epidermophyton floccosum [9]) was > 50 µg/mL each time.
